In publication PMC4553108 (Xenobiotica; the fate of foreign compounds in biological …, 2015):

Legend:
[1] = GSH and NAC adduct formation in spiked mouse plasma; format: in vitro ADME
Outline: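 Freshly collected blank mouse blood/plasma and frozen plasma spiked at 10 μg/mL and held 5 and 20 min at room temperature. One frozen-plasma set was fortified with 9.8 μM GSH before spiking. Samples extracted with four volumes MeOH and spun at 16 000 × g for 10 min. Supernatant was mixed 1:1 with 20% methanol in 7.5 mM ammonium formate (pH 2.5). GSH/NAC adducts quantified by negative-mode LC-MS/MS MRM.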

[2] = Stability of BI-94 in monkey plasma; format: in vitro ADME; conditions: immediately after spiking (data not shown)
[3] = system: Balb/c mice; assay: GSH and NAC adduct formation in vivo after intravenous dose to mice
[4] = Stability of BI-94 in human plasma; format: in vitro ADME; conditions: immediately after spiking (data not shown)
[5] = Stability of BI-94 in solution; format: physicochemical; conditions: for stability in solution: 10 μg/mL, up to 60 min
[6] = biological target: human serum albumin (HSA)-T3 peptide (Homo sapiens, UniProt P02768); assay: HSA-T3 peptide adduct formation in solution; format: in vitro ADME; conditions: deionized water, 30 min; MS/MS mass shifts +164 (A1) and +273 (A2)
Chain of human serum albumin (HSA)-T3 peptide (P02768 45-65 limits assumed): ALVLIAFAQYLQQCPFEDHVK

[7] = NAC adduct formation in solution; format: in vitro ADME; conditions: deionized water, 30 min, direct MS; adducts of fragments of NAC and BI-94
Outline: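 For structural identification, test compound (final 10 μg/mL) incubated 30 min in water with GSH or NAC, then analysed by direct LC-MS/MS and MS/MS. NAC adducts were screened by EMS-IDA-EPI (positive and negative ESI) only. GSH adducts were also screened by negative-mode precursor ion scans (m/z 254, 272) and by isotopic filtering with 1:1 GSH:[13C2,15N]-GSH.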

[8] = Stability / recovery of BI-94 in mouse plasma; format: in vitro ADME
Outline: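 Mouse plasma (stored −80°C) spiked at 10 μg/mL, room temperature: undiluted, or diluted with one or nine volumes of water or 7.5 mM ammonium formate (pH 2.5). At 1, 20 and 60 min, extracted with four volumes MeOH and spun 16 000 × g for 10 min. Supernatant mixed 1:1 with 20% methanol in formate buffer. Post-extracted plasma was spiked after MeOH extraction. Analysed by LC-MS/MS, m/z 319.1→179.8; % recovery.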

[9] = Stability of BI-94 in rat plasma; format: in vitro ADME; conditions: immediately after spiking (data not shown)
[10] = GSH adduct formation in solution; format: in vitro ADME
[11] = system: NCI 60 cell line panel; conditions: read-out: average GI50; average value in the NCI 60 cell line panel; cited from earlier work
[12] = water, after 60 min of incubation

With `O=[N+]([O-])c1ccc(S(=O)(=O)Cc2ccccc2)c2nonc12` [BI-94, 4-(benzylsulfonyl)-7-(hydroxy(oxido)amino)-2,1,3-benzoxadiazole] the “GSH adducts (A1 and A2) and NAC adduct (A1) in spiked plasma” value ([1]; blank plasma freshly collected from mice, 10 μg/mL) was “detected”, the “GSH and NAC adducts in spiked plasma” value ([1]; frozen blank mouse plasma) was “none of the adducts” and the recovery from plasma [2] was < 1%. For the same compound, the “time within which all three mice died after BI-94 administration” value ([3]; 10 mg/kg intravenous dose, male Balb/c mice (n = 3)) was ≤ 2 h, the “BI-94 adducts with GSH (A1 and A2) and NAC (A1 and A2) in plasma in vivo” value ([3]; plasma 5 and 60 min after 10 mg/kg intravenous dose to mice) was “detected” and the recovery from plasma [4] was < 1%. The “stability in the autosampler” value ([5]; 48 h in 50 % methanol in H2O reconstitution solution (data not shown)) was “stable”, the stability in solution ([5]; NaOH or various buffers at pHs 7–9, room temperature) was “not stable” and the stability in solution ([5]; water and various buffers at pHs 2.5–5, room temperature) was “stable”. For the same compound, the “adduct formation with HSA-T3 peptide, site” value [6] was “forms adducts with albumin at the Cys34 position”, the NAC adducts detected [7] was “three NAC adducts” and the “recovery from post-extracted plasma” value ([8]; blank plasma pre-treated with MeOH and formate buffer, after 60-min incubation) was 100%. The “recovery from mouse plasma” value ([8]; immediately after spiking, plasma diluted with one or nine volumes of H2O) was “below detection limit”, the “recovery from mouse plasma” value ([8]; immediately after spiking, undiluted mouse plasma, 10 μg/mL) was “below detection limit” and the “recovery from mouse plasma” value ([8]; nine volume dilution with 7.5 mM NH4-formate buffer (pH 2.5)) was “completely recovered”. The “recovery from mouse plasma” value ([8]; one volume dilution with 7.5 mM NH4-formate buffer (pH 2.5), 60 min of incubation) was 10%, the “recovery from mouse plasma” value ([8]; one volume dilution with 7.5 mM NH4-formate buffer (pH 2.5), immediate) was 62% and the “recovery from post-extracted plasma” value ([8]; plasma pretreated with MeOH, after 60-min incubation) was 20%. For the same compound, the “recovery from post-extracted plasma” value ([8]; plasma pretreated with MeOH, immediately after spiking) was 100%, the recovery from plasma [9] was < 1% and the “BI-94 depleted on incubation with GSH” value ([10]; NH4-formate buffer of pH 2.5, over 1 h) was 14%. For the same compound, the “decrease in BI-94 peak area on incubation with GSH” value ([10]; PBS, within 5 min of incubation) was 94.5%, the GSH adducts detected ([10]; deionized water, 30 min, direct MS, adducts with a fragment of BI-94) was “two adducts” and the “decrease in BI-94 peak area on incubation with GSH” value [10, 12] was 64%. For the same compound, the “increase in peak area of A1 and A2 GSH adducts” value [10, 12] was 6 fold and the GI50 [11] was 22.9 µM.
